From PubChem BioAssay
PMI act – phosphomannose isomerase (human) activation | P34949 | purified human PMI, coupled resazurin fluorescence, 20 min; hits give high values; 1 = vehicle control, 0 substrate-free wells | activation factor at 20 µM | 0.005% of 190,000 active;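 active = activation factor of 2 or more at 20 µM, relative to plate controls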
WT yeast gro inh – growth inhibition of WT yeast, mitochondrial fusion screen | AID 1362 | 2.1% of 190,000 active | inhibition, % at 10 µM | mitochondrial fusion phenotypic screen, WT strain; in the data active = inhibition above about 58%; tested in S. cerevisiae
m-calpain inh – inhibitors of pig calpain II. purified calpain II, fluorogenic peptide substrate, 30 min. inhibition, % at 16 µM. 0.37% of 220,000 active. AID 1236;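 active = inhibition above about 50%, limit read from the data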
PMI act hi M6P – activators of human phosphomannose isomerase at near-saturating mannose 6-phosphate; activation factor at 20 µM; AID 1216; 0.34% of 190,000 active; coupled PMI enzyme assay, resazurin fluorescence, 20 min; hits give high values; 1 = untreated enzyme, 0 = substrate-free blank;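 active = activation factor of 2 or more at 20 µM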
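Test system: human phosphomannose isomerase with PGI, G6PDH, diaphorase coupling enzymes; Amount: PMI at 15 ng/mL final; Reagent: Mannose-6-phosphate 1.0 mM (near-saturating) plus 0.22 mM NADP+; Timing: 20 min, room temperature; Technique: resorufin fluorescence at Ex 544/Em 590 nm; Dosing: 20 µM single dose.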
Rad51 HR inh – blocks human Rad51 in homologous recombination; 0.085% of 200,000 active; hRad51 DNA strand exchange, fluorescence dequenching; Q06609; AID 1385; inhibition, % at 10 µM;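 active = inhibition above 40% at the single screening dose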;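 note: 0% = DMSO control wells and 100% = blanks with heterologous ssDNA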
Target sequence (Q06609 whole entry, looked up): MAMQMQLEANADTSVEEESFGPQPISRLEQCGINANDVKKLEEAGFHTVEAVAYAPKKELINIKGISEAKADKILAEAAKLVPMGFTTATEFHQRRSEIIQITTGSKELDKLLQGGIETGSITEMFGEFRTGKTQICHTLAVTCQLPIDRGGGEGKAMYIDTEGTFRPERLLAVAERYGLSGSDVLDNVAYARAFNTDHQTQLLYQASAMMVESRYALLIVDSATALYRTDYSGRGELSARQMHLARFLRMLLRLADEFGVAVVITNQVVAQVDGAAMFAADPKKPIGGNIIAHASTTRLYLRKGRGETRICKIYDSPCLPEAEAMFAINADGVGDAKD
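Assay system: Human Rad51 nucleoprotein filaments preassembled on unlabelled ssDNA | Reagent: Donor/quencher-labelled 47-bp dsDNA substrate | Doses: One concentration, 10 µM final | Times: 37 °C 15-min filament assembly, 30-min compound preincubation, 15-min exchange | Technique: Fluorescein emission 520 nm, excitation 485 nm | Benchmarks: Plate control and blank wells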
L major viab – reduces viability of Leishmania major promastigotes; resazurin fluorescence viability; inhibition, % at 10 µM; 9% of 200,000 active; AID 1063; in the data active = inhibition above about 50%;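 note: promastigotes grown with compound for 44 hours at 28 °C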
* hit, by the source's call; nt = no result shown. Rows were chosen to be rich in hits. Some 9.8% of all compounds tested hit in one or more screens of this group.

SMILES	PMI act	WT yeast gro inh	m-calpain inh	PMI act hi M6P	Rad51 HR inh	L major viab
O=C1NC(=S)S/C1=C\c1ccc(SCc2ccco2)o1	0.9	69*	52*	0.9	11	-8
CC1=C/C(=N\OC(=O)/C=C/c2ccccc2)C(C)=CC1=O	1	-8	9	0.9	3	100*
Cc1ccc2nc(NC(=O)COC(=O)CSc3nc(C)cc(C)n3)sc2c1	0.9	-7	-16	0.8	-2	-2
C=CCSC1=C(C#N)C(c2ccccc2Cl)C(C(=O)c2cccs2)C(O)(C(F)(F)F)N1 (stereo not drawn)	0.8	11	1	0.9	1	88*
Cc1onc(-c2c(Cl)cccc2Cl)c1/C(N)=N/OC(=O)C1CC1	nt	nt	5	nt	-21	nt
CCc1nnc(NC(=O)C(NC(=O)c2ccccc2Cl)C(C)C)s1 (stereo not drawn)	1.1	-3	18	1.1	12	6
Cn1c(=O)c2c(ncn2CC(COCc2ccc(Cl)cc2)OCc2ccc(Cl)cc2)n(C)c1=O (stereo not drawn)	0.8	21	-6	0.9	6	100*
Cc1cc([N+](=O)[O-])nn1CCCC(=O)Nc1cc(Oc2ccc(F)cc2)cc([N+](=O)[O-])c1	0.9	27	5	1	nt	5
CCN(Cc1cc2cc(C)ccc2[nH]c1=O)C(=O)c1cccc([N+](=O)[O-])c1	nt	nt	1	nt	nt	nt
CC(C)CC(=O)NC(=S)NNC(=O)c1ccc([N+](=O)[O-])cc1	0.8	-1	-9	0.9	-5	18
Cc1cc(Br)ccc1NC(=S)N1CCOCC1	nt	nt	-16	nt	nt	nt
Cc1ccccc1NC(=S)NCCC(c1ccccc1)c1ccccc1	0.8	79*	78*	0.9	-10	30
OCC1(Cc2cccc(F)c2)CCN(Cc2ccc3cccc(F)c3n2)CC1	nt	7	-30	nt	-3	88*
C[n+]1nc(Nc2cccc3ccccc23)sc1-c1ccc(C(=O)O)cc1	nt	nt	-27	nt	nt	nt
CC(C)Cc1nc(SCc2cccnc2)c2c(=O)n(C)c(=O)n(C)c2n1	0.9	32	34	1	8	96*
Nc1cc([N+](=O)[O-])ccc1O	0.8	-4	1	0.8	-29	98*
c1ccc(COc2ccc(OCCN3CCCCC3)cc2)cc1	1	22	0	1.1	nt	100*
Clc1ccc(OCCCNCc2ccccc2)c(Br)c1	0.9	36	8	1	7	91*
CCCCCCOC(=O)C(C#N)c1nc2ccccc2nc1N1CCN(C)CC1 (stereo not drawn)	1	2	-57	0.6	0	54*
NS(=O)(=O)c1ccc(NCc2ccccc2OCc2ccccc2F)cc1	0.9	0	-4	0.9	-6	14
COc1cc(N/C=C(\C(C)=O)c2ccccc2)cc(OC)c1	0.8	12	65*	0.8	-8	-5
c1ccc(OCCN2C3=NCCN3c3ccccc32)cc1	1	10	-6	1.1	-12	101*
C/C=C/c1ccc(OCCCNC2CCCC2)c(OC)c1	1	nt	17	0.9	1	100*
C=CCNc1nc(NCC)nc(N2CCOCC2)n1	1	6	-9	1.1	3	4
O=C(C1CC1)N1CCC(C(O)(c2ccccc2)c2ccccc2)CC1	1	-10	-9	1	-3	95*
SMILES	PMI act	WT yeast gro inh	m-calpain inh	PMI act hi M6P	Rad51 HR inh	L major viab
Cc1noc(C)c1COc1ccc(C(=O)OCC(=O)Nc2cccc(S(=O)(=O)N3CCOCC3)c2)cc1	0.8	-6	20	0.9	5	3
N/C(=N\NC(=O)c1sccc1OCc1ccc(Cl)cc1Cl)c1ccccn1	1.2	38	-1	1.3	5	100*
O=C(C1CC1)N(Cc1nc2ccccc2c(=O)[nH]1)Cc1cccs1	nt	nt	-12	nt	-3	nt
CCCN1Cc2cccc(C(=O)Nc3ccc(-c4nc5ccccc5[nH]4)cc3)c2C1=O	0.9	6	-119	1	12	50
CCCOc1ccc(Cl)cc1CNc1ccccc1	0.8	34	10	0.9	nt	2
COC(=O)CSc1snnc1-c1ccc(Cl)cc1Cl	0.9	10	-15	0.9	5	-7
COc1ccc(CNC(=O)CN(Cc2ccc(Cl)cc2)S(=O)(=O)c2ccccc2)cc1	0.8	0	25	0.9	3	12
